# Source: PubChem
# A selection: hits, their analogues and other compounds. The true share with any hit is near 2.5%.
# S100A4 inh HTS: S100A4-myosin IIA interaction inhibition; P26447; S100A4/TAMRA-MyoIIA peptide fluorescence polarization; inhibition, % at 10.7 µM; hit rate 0.14% among 360,000; AID 652163;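 active = mean inhibition of at least 70% across replicates, with every replicate also reaching that level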
# Target sequence (P26447 whole entry, looked up): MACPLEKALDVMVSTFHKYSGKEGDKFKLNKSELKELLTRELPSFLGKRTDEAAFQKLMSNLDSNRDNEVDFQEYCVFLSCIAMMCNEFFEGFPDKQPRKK
#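 assay system = human S100A4 monomer with TAMRA-labelled myosin IIA peptide | also added = labelled myosin peptide probe, 5 nM | incubation = 5 min between mix addition and reading | control set = DMSO and TFP controls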
# E-sel inducer: induces E-selectin expression in human endothelial cells; HUVEC E-selectin immunofluorescence imaging; normalized: neutral wells 0, TNF-alpha wells 100; P16581; activation, % at 7.58 µM; hit rate 0.37% among 260,000;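 active = mean E-selectin-positive cell signal at least 10% of the positive control, reached in at least 60% of replicates, without over 20% cell loss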
#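 Read-out basis: % PE-positive cells; Test system: HUVEC primary endothelial cells; Technique: immunofluorescence imaging; Dosing: single-point compound dose.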
# miR122 inh: inhibitors of miR-122 in Huh7 cells; activation (reporter increase), % at 12.5 µM; hit rate 0.3% among 340,000; Huh7 miR-122 Renilla luciferase sensor, 48 h; neutral wells = 0, positive control = 100;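 active = mean replicate activation score at least 90 and every replicate individually at or above 90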;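 also: higher luciferase means less miR-122 activity so hits act as miR-122 inhibitors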
# SIRT5 block: sirtuin-5 (human) deacylase inhibition; Q9NXA8; hit rate 1.1% among 330,000; Purified SirT5, succinyl-peptide AMC, trypsin-coupled fluorescence; inhibition, % at 15 µM; AID 652115; in the data active = inhibition above about 15%
# Target sequence (Q9NXA8 whole entry, looked up): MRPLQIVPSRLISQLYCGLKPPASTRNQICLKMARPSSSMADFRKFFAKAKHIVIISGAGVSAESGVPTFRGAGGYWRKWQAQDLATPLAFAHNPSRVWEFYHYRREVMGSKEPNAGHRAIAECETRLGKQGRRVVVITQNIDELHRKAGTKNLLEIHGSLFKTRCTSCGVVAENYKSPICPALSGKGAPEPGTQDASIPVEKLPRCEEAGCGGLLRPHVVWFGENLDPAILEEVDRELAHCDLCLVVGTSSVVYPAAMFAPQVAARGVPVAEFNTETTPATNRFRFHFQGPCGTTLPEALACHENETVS
# FGF22 binding: shifts melting point of recombinant human FGF22; Q9HCT0; hit rate 1.5% among 340,000; recombinant FGF22 thermal shift, SYPRO orange fluorescence; percent of sucrose octasulfate shift, DMSO zero; activity (Tm shift, normalised), % at 9.99 µM; AID 651658;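 active = mean Tm shift, scaled 0 neutral to 100 positive control, at about 1.3% or above, every replicate too, limit read from the data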
# Target sequence (Q9HCT0 whole entry, looked up): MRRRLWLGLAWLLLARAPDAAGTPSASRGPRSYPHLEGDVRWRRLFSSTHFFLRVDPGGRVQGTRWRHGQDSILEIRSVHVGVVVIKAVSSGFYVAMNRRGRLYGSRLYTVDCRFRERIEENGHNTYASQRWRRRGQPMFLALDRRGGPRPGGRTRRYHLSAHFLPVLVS
# Numbers without * were called inactive; x = no result shown; ! = not active in a repeat; [ ] = another dose, or the depositor's remark.
SMILES,S100A4 inh HTS,E-sel inducer,miR122 inh,SIRT5 block,FGF22 binding
O=C(c1cncc(Br)c1)N1CCN(S(=O)(=O)c2ccccc2C(F)(F)F)CC1,-1.5,32.6*,-4.0,0.3,-0.2
CCOc1c2ccc(C(=O)NCc3ccc(OC(F)(F)F)cc3)cc2nn1CC,-1.8,3.7,2.2,x,0.0
CCc1c(C)[nH]n(-c2nc(-c3ccccc3)cs2)c1=O,-3.7,x,x,0.9,0.1
CO[C@H]1CN(C)C(=O)c2cc(NC(=O)c3ccccc3F)ccc2OC[C@H](C)NC[C@@H]1C,-7.2,0.1,x,24.6*,-0.1
C[C@H]1CN([C@@H](C)CO)S(=O)(=O)c2ccc(/C=C/c3ccccc3)cc2O[C@H]1CN(C)C(=O)NC1CCCCC1,-3.4,0.0,4.4,26.4*!,-0.4
CCCNC(=O)Nc1ccc2c(c1)C(=O)N(C)C[C@H](OC)[C@@H](C)CN(C(=O)CC)[C@@H](C)CO2,x,0.1,-3.3[16.7 µM],x,x
CCOC(=O)C(NC(C)=O)(Nc1ccc(S(=O)(=O)Nc2ncccn2)cc1)C(F)(F)F (stereo not given),-3.2,x,x,19.0*,0.2
CCOC(=O)C1(CCCc2ccccc2)CCN(C2CCN(C(C)=O)CC2)CC1,-13.6,0.2,-0.8,17.6*,0.1
C=CCNC(=O)CCc1nnc(C2(c3ccc(Cl)cc3)CCC2)o1,9.3,0.2,x,-1.3,0.1
COc1c(OC(C)=O)ccc(/C=N\NC(=O)c2ccc(Br)cc2)c1[N+](=O)[O-],-1.2,x,-0.3,1.1,45.3*
COc1ccc(S(=O)(=O)Nc2cccc3c2O[C@H](CN(C)S(=O)(=O)c2ccc(C)cc2)[C@@H](C)CN([C@H](C)CO)C3=O)cc1,x,-0.4,4.3[16.7 µM],x,-0.2
C[C@@H]1CCCCO[C@H](CN(C)Cc2ccc(C(=O)O)cc2)[C@H](C)CN([C@@H](C)CO)C(=O)c2cc(NS(=O)(=O)c3cn(C)cn3)ccc2O1,x,0.0,-1.1[16.7 µM],x,1.3*
COc1ccc(-c2c(C)n([O-])c3c([n+]2=O)CCCCC3)cc1OC,-3.2,x,-3.1,-2.1,43.2*
C[C@@H]1CN([C@H](C)CO)S(=O)(=O)c2ccc(C#C[C@@H](C)O)cc2O[C@H]1CN(C)Cc1ccc(-c2ccccc2)cc1,-6.3,-0.1,-22.5[16.7 µM],30.2*,0.1
CO[C@@H]1CN(C)C(=O)c2ccc(NC(C)=O)cc2OC[C@@H](C)N(C(=O)Cc2ccccn2)C[C@@H]1C,49.0,-0.2,x,0.2,-0.6
Cc1noc(C)c1NC(=O)N(C)C[C@@H]1Oc2ccc(NC(=O)Cc3ccccc3)cc2C(=O)N([C@H](C)CO)C[C@H]1C,-4.9,-5.1,-3.0[16.7 µM],0.1,-0.2
CC(C)Cc1ccc(C(C)C(N)=Nc2ccc(O)cc2)cc1 (stereo not given),-3.6,0.1,-0.4,19.1*,0.3
COc1ccc(S(=O)(=O)Nc2ccc3c(c2)C(=O)N([C@@H](C)CO)C[C@H](C)[C@H](CN(C)S(=O)(=O)c2ccc(Cl)cc2)OCCCC[C@@H](C)O3)cc1,-6.3,0.3,1.4[16.7 µM],22.0*,x
C[C@@H]1CN([C@@H](C)CO)C(=O)Cc2cc(NC(=O)Nc3cccc4ccccc34)ccc2O[C@H]1CN(C)C(=O)Nc1ccc2c(c1)OCO2,3.0,0.1,-0.3[16.7 µM],1.7,0.2
CCOc1ccc(C(CC(=O)O)NC(=O)c2sc3ccccc3c2Cl)cc1 (stereo not given),5.0,0.1,x,6.5,42.8
C/C=C/C(=O)OCC(=O)Nc1ccc(C)c(S(=O)(=O)N(C)C)c1,-2.8,x,x,-0.9,43.6*
CN(Cc1ccccc1)S(=O)(=O)c1ccc2c(c1)NC(=O)CC(=O)N2,x,x,-2.8,x,x
C[C@@H]1CN([C@H](C)CO)C(=O)c2cccc(NC(=O)c3ccncc3)c2O[C@H]1CN(C)Cc1ccc(C(=O)Nc2ccccc2N)cc1,-8.0,5.1,-10.4[16.7 µM],5.8,-0.4
O=C(CCl)Nc1cccc(Oc2ccccc2)c1,-7.2,1.4,-2.2,-2.5,42.9*
CC(C)NC(=O)N(C)C[C@H]1Oc2ccc(NC(=O)Nc3cccc4ccccc34)cc2CC(=O)N([C@@H](C)CO)C[C@@H]1C,-5.3,-0.5,-1.2[16.7 µM],1.0,-0.4
SMILES,S100A4 inh HTS,E-sel inducer,miR122 inh,SIRT5 block,FGF22 binding
C[C@@H]1CN([C@H](C)CO)C(=O)c2cccc(NC(=O)CCCCCC(=O)Nc3ccccc3N)c2O[C@H]1CN(C)C(=O)Nc1ccc(C(F)(F)F)cc1,-3.0,x,x,7.5,-0.3
Cc1cc(-c2ccccc2)nc(SC(C(=O)O)c2ccccc2)n1 (stereo not given),-2.4,x,4.6,2.1,43.3*
CCC(=O)N1CC2(C1)[C@H](c1ccccc1)[C@@H](CO)N2CC1CC1,59.5,-0.1,x,-2.7,0.0
COc1ccc(-c2csc(Nc3ccc(C)cn3)n2)cc1,4.1,0.0,x,-1.2,60.8*
CCN(Cc1ccccc1)S(=O)(=O)c1ccc2c(c1)NC(=O)CC(=O)N2,1.3,-3.2,x,-0.6,43.5*
COc1cccc(Oc2nc(N)ncc2[N+](=O)[O-])c1,1.4,28.8*,-5.3,2.6,-0.1
COc1cc(CO)cc(I)c1O[C@H]1C=C(C(=O)NCCO)C[C@@H](N(CC2CCCCC2)C(=O)c2ccc(C(F)(F)F)cc2)[C@@H]1O,-0.4,x,x,-2.2,0.2
C[C@H](O)C#Cc1ccc2c(c1)O[C@H](CN(C)Cc1ccccc1)[C@@H](C)CN([C@H](C)CO)S2(=O)=O,-15.7,-0.1,35.9[16.7 µM],0.4,0.1
Cc1ccc(C(=O)Nc2ccccc2C(=O)O)cc1S(=O)(=O)NC1CCCCC1,2.8,-0.4,72.0,-18.1,0.1
CC=Cc1ccc2n(c1=O)C[C@H]1[C@H](CO)[C@@H](C(=O)N3CCc4ccccc4C3)[C@@H]2N1CCC (mixture of isomers),-4.5,-0.5,2.1[16.7 µM],4.2,-0.3
C[C@H]1CN([C@@H](C)CO)C(=O)c2cc(NC(=O)Cn3cnnn3)ccc2O[C@H]1CN(C)CC1CCCCC1,11.9,-0.4,-3.2[16.7 µM],-2.1,-0.1
C[C@H](CO)N1C[C@H](C)[C@@H](CN(C)Cc2ccc(Oc3ccccc3)cc2)Oc2ccc(NC(=O)CCC(F)(F)F)cc2CC1=O,x,8.2,2.6[16.7 µM],x,-0.5
O=C1c2ccccc2C2=Nc3ccccc3SC(c3cccc(F)c3)C12 (stereo not given),x,x,246.3*,x,x
NS(=O)(=O)c1ccc(N/C=C/C(=O)c2ccc(Br)cc2)cc1,-4.2,-1.3,-1.9,-0.9,0.2
O=C(NC1=NCCS1)c1ccc(Cl)c(S(=O)(=O)N2CCOCC2)c1,0.7,x,x,-6.6,43.1*
O=C1CC(C(=O)Nc2cccc(F)c2)n2ncnc2N1 (stereo not given),5.5,x,-1.4,0.1,43.0*
CC(C)NC(=O)Nc1ccc2c(c1)C(=O)N([C@H](C)CO)C[C@H](C)[C@@H](CN(C)S(=O)(=O)c1cccs1)OCCCC[C@@H](C)O2,-1.3,x,13.5[16.7 µM],5.3,0.1
COc1cc(NC(=O)COC(=O)CNC(=O)c2ccc(C)cc2)c(C)cc1[N+](=O)[O-],-19.8,0.3,x,20.4*,0.2
CC(C)CC#Cc1ccc2c(c1)O[C@@H](CN(C)S(=O)(=O)c1cccc(F)c1)[C@H](C)CN([C@@H](C)CO)S2(=O)=O,-19.5,0.0,-10.1[16.7 µM],17.1*,x
